This is an account of results in ChEMBL document CHEMBL1133118 (J Med Chem, 2000).

Assay [1] concerns the target T1, Adenosine receptor A3 (Homo sapiens) (UniProt P0DMS8).
T1 sequence (whole entry): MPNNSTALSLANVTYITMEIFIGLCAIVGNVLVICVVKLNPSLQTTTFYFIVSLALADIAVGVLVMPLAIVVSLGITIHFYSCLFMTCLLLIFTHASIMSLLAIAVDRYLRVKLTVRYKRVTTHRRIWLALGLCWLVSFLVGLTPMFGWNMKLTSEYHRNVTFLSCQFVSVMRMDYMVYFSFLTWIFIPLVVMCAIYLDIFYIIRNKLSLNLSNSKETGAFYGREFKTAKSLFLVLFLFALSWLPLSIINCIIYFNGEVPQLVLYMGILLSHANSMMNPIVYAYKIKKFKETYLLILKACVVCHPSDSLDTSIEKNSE
Particulars: CHO, 1 uM.

Assay [2] addresses T2, Adenosine receptor A1 (Homo sapiens, UniProt P30542).
T2 sequence (P30542 whole entry): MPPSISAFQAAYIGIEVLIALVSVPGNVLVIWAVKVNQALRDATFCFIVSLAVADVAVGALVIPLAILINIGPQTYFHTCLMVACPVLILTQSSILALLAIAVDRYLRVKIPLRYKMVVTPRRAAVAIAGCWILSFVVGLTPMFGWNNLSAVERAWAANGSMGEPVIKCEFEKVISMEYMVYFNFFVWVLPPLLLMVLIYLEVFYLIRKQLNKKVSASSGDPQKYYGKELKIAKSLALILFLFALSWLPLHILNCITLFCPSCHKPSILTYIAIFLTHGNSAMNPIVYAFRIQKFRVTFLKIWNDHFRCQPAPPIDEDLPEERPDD
In words: Displacement of [3H]DPCPX from human adenosine A1 receptor expressed in CHO cells; range 254-356. The format is cell-based. (In general: In a radioligand displacement assay an active substance lowers the binding of a labelled ligand.)

In assay [3] the target is Adenosine receptors; A2b & A3 (Homo sapiens) (UniProt P29275+P0DMS8). In words: Ratio of binding affinity of human A2B receptor to that of human A3 receptor. The format is protein assay. In short, it runs like this:
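Ki ratio, n=3-6, 6–8 concentrations. A2B in HEK-293 membranes (20 μg): 40 nM [3H]DPCPX, 50 mM Tris HCl, 10 mM MgCl2, 1 mM EDTA, 0.1 mM benzamidine pH 7.4, 2 IU/mL adenosine deaminase, 60 min at 25 °C, nonspecific with 100 μM NECA. A3 in CHO membranes (50 μg): 1 nM [3H]MRE3008-F20, 120 min at 4 °C.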

In assay [4] the target is T3, Adenosine receptor A3 (Homo sapiens, UniProt P0DMS8).
T3 sequence (P0DMS8 whole entry): T1 sequence (whole entry)
In words: biochemical.

Assay [5] addresses Adenosine receptors; A1 & A3 (Homo sapiens) (UniProt P30542+P0DMS8). In words: Ratio of binding affinity of human A1 receptor to that of human A3 receptor. The format is protein assay. The method, boiled down: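 Ki ratio from displacement in CHO membranes, 6–8 concentrations, n=3-6, filtration counting. A1: 1 nM [3H]DPCPX, 50 μg protein, 120 min at 25 °C, nonspecific with 10 μM CHA. A3: 1 nM [3H]MRE3008-F20, 50 μg protein, Tris/10 mM MgCl2 pH 7.4, 120 min at 4 °C, nonspecific with 1 μM MRE3008-F20.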

Assay [6] addresses T4, Adenosine receptor A2a (Homo sapiens, UniProt P29274). In words: Displacement of [3H]-SCH- 58261 from human adenosine A2A receptor expressed in CHO cells; range 850-1230. The format is cell-based.
For assay [7], the target named is T5, Adenosine receptor A2b (Homo sapiens, UniProt P29275).
T5 sequence (P29275 whole entry): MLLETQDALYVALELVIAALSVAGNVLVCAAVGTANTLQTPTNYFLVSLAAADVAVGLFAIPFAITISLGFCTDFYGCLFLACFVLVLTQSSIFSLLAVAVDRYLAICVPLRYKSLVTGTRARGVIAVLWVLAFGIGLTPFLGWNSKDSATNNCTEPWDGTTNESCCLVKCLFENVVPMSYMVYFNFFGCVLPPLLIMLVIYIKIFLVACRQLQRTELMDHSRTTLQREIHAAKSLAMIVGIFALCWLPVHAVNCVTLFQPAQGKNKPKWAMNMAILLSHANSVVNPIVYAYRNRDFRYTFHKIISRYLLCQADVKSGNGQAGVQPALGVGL
In words: Displacement of [3H]-DPCPX from Adenosine A2b receptor expressed in […]; range 52-65. The format is cell-based.

In assay [8] the target is T3, Adenosine receptor A3. In words: biochemical. This is another data set of the same source.
Assay [9] deals with T5, Adenosine receptor A2b. In words: Displacement of [3H]DPCPX from Adenosine A2b receptor expressed in HEK-293 cells; range 934-1327.
Assay [10] has as its target T2, Adenosine receptor A1. In words: Displacement of [3H]DPCPX from human adenosine A1 receptor expressed in CHO cells; range 170-358. The assay is classed as cell-based.
Assay [11] concerns the target T1, Adenosine receptor A3 (Homo sapiens). In words: Percentage of blockade by 1 uM of the inhibition by 100 nM IB-MECA-inhibited cAMP accumulation in CHO cells expressing human adenosine A3 receptor. The format is functional, cell-based. The method, boiled down:
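CHO cells stably expressing human A3 receptor; membranes in 50 mM Tris HCl, 10 mM MgCl2, 1 mM EDTA pH 7.4 with 5 μM GTP, 0.5 mM […] and 2.0 IU/mL adenosine deaminase. Preincubated 10 min at 37 °C, then IB-MECA (100 nM) and/or antagonist with 1 mM ATP and 10 μM forskolin for 10 min. Boiled 2 min. cAMP read by [3H]cAMP competition with adrenal binding protein.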

In assay [12] the target is T4, Adenosine receptor A2a. In words: Displacement of [3H]-SCH- 58261 from human adenosine A2A receptor expressed in CHO cells; range 267-453. The assay is classed as cell-based.
For assay [13], the target named is T5, Adenosine receptor A2b. In words: Displacement of [3H]DPCPX from Adenosine A2b receptor expressed in […]; range 1637-2582. The assay is classed as cell-based.
Assay [14] deals with T1, Adenosine receptor A3 (Homo sapiens). The conditions noted are these: CHO, 1 uM. The source holds these as a separate data set.
The target of assay [15] is T4, Adenosine receptor A2a. In words: Displacement of [3H]-SCH- 58261 from human adenosine A2A receptor expressed in CHO cells; range 484-558. The format is cell-based. In short, it runs like this: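 Membranes from CHO cells stably expressing human A2A receptor, grown in DMEM/F12 without nucleosides, resuspended in 50 mM Tris HCl, 10 mM MgCl2, pH 7.4; 50 μg protein/assay. Competition with [3H]SCH 58261 at 6–8 or more compound concentrations, 60 min at 25 °C; nonspecific binding with 50 μM NECA. Filtration on GF/B filters, scintillation counting; n=3-6.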

For assay [16], the target named is T5, Adenosine receptor A2b. In words: Displacement of [3H]DPCPX from Adenosine A2b receptor expressed in […]; range 332-369. The assay is classed as cell-based.
The target of assay [17] is T3, Adenosine receptor A3. In words: Displacement of [3H]MRE3008-F20 from human adenosine A3 receptor expressed in CHO cells; range 0.08-0.27. The assay is classed as cell-based.
The target in assay [18] is T3, Adenosine receptor A3. In words: Inhibition of cAMP accumulation in CHO cells expressing human A3 adenosine receptor. The assay is classed as functional, cell-based.
The target of assay [19] is T2, Adenosine receptor A1. In words: Displacement of [3H]DPCPX from human adenosine A1 receptor expressed in CHO cells; range 365-550. The format is cell-based.
For assay [20], the target named is T5, Adenosine receptor A2b. In words: Displacement of [3H]DPCPX from Adenosine A2b receptor expressed in HEK-293 cells; range 23-40.
Assay [21] concerns the target T4, Adenosine receptor A2a. In words: Displacement of [3H]-SCH- 58261 from human adenosine A2A receptor expressed in CHO cells; range 8.7-10.5. The format is cell-based.
Assay [22] concerns the target T3, Adenosine receptor A3. In words: Inhibition of cAMP accumulation in CHO cells expressing human adenosine A3 receptor. The assay is classed as functional, cell-based. Background: Changes in cAMP serve as a functional read-out for many G protein-coupled receptors.
The target of assay [23] is T2, Adenosine receptor A1. In words: Displacement of [3H]-DPCPX from human adenosine A1 receptor expressed in CHO cells; range 6.9-9.7. The assay is classed as cell-based.

T4 sequence (P29274 whole entry): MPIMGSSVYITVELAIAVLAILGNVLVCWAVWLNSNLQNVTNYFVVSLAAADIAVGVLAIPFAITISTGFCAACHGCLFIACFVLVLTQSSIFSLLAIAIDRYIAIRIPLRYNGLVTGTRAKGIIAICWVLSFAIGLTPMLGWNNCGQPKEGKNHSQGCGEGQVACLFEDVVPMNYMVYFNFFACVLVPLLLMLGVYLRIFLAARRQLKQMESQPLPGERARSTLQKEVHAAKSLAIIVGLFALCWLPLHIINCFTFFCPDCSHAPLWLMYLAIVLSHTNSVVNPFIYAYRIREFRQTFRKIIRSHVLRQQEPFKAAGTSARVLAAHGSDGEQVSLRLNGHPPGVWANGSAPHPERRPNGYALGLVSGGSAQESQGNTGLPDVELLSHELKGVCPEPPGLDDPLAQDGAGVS

In the case of `COc1ccc(NC(=O)Nc2nc3nn(CC=C(C)C)cc3c3nc(-c4ccco4)nn23)cc1`, in [1], the inhibition (commonly the drop in the measured response relative to a control, in per cent) amounted to 42%. For the same molecule, the Ki (commonly a dissociation constant, usually derived from enzyme kinetics or from competition with a known ligand) was determined as 300 nM at Adenosine receptor A1 [2], 40 nM at Adenosine receptor A3 [4], 1020 nM on Adenosine receptor A2a [6] and 58 nM at Adenosine receptor A2b [7]. Moreover, the Ratio in assay [3] was 1.45; in [5], 7.5.
With `Nc1nc2nn(CCc3cc(Br)c(Br)cc3Br)cc2c2nc(-c3ccco3)nn12`, the Ki was determined as 4480 nM on Adenosine receptor A3 [8], 1110 nM at Adenosine receptor A2b [9], 247 nM on Adenosine receptor A1 [10] and 348 nM at Adenosine receptor A2a [12]. Moreover, in assay [11], the inhibition stood at 3%. Besides, the Ratio in [3] worked out at 0.25; in assay [5], 0.06.
On to `CCCn1cc2c(nc(NC(=O)Nc3ccc(OC)cc3)n3nc(-c4ccco4)nc23)n1`, for which, at Adenosine receptor A2b [13], the affinity corresponds to a Ki of 2060 nM.
As to `COc1ccc(NC(=O)Nc2nc3n[nH]cc3c3nc(-c4ccco4)nn23)cc1`, the inhibition in assay [14] was determined as 98%. In addition, the inhibition constant (Ki) turned out to be 520 nM at Adenosine receptor A2a [15], 350 nM at Adenosine receptor A2b [16], 0.14 nM at Adenosine receptor A3 [17] and 448 nM at Adenosine receptor A1 [19]. Further, the concentration for half-maximal inhibition (IC50) (as a rule, the concentration that inhibits the measured activity by half) against Adenosine receptor A3 [18] is 1.8 nM. The Ratio was found to be 2500 in assay [3] and 3200 in assay [5].
As for `O=C(Nc1cccc(Cl)c1)Nc1nc2ccc(Cl)cc2c2nc(-c3ccco3)nn12`, the values for the inhibition constant (Ki) at Adenosine receptor A2b [20], on Adenosine receptor A2a [21] and at Adenosine receptor A1 [23] were 30 nM, 9.5 nM and 8.1 nM, respectively. At Adenosine receptor A3 [22], this molecule came in with an IC50 of 2.4 nM. The molecule further had an inhibition in assay [11] of 95%. The Ratio in assay [3] amounted to 157; in [5] it was 54.
